pEC50: −log10 of the molar value.
Assays:
[1] = Metabolic stability in dog plasma assessed as compound remaining at 1 ug/ml after 30 mins; assay type: ADME, cell-free, Canis lupus familiaris; details: read-out: Stability
How it was run: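 Duplicate incubations; compound at final 1 μg/mL in plasma preincubated and kept at […]; samples taken at 30 or 240 min, quenched with ice-cold acetonitrile, centrifuged, supernatant diluted with water; parent quantified by LC-MS/MS (Polar-RP column, formic acid water/acetonitrile gradient, positive ion mode); % remaining reported.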

[2] = tested on: Hepatitis C virus; test: Antiviral activity against HCV1b infected in human HuH7 cells assessed as inhibition of viral replication after 48 hrs by luciferase reporter gene assay; assay type: functional, organism-based, Hepacivirus hominis; details: genotype 1b, Huh-7, 48 h
How it was run: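 Huh7 cells carrying genotype 1b bicistronic subgenomic replicon, seeded 2 × 10⁴/well without G-418; compounds added 18-24 h later, 48 h exposure; 3× or 4× serial dilutions over 0.0001-10 μM in triplicate/quadruplicate; Renilla luciferase read-out versus untreated cells; EC₅₀ by four-parameter sigmoidal nonlinear regression; at least three independent assays.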

[3] = Cmax in ICR mouse plasma at 50 mg/kg, po by LC-MS/MS analysis; assay type: ADME, organism-based; design: dose 50 mg/kg, route oral
[4] = tested on: Plasma; test: Dose normalized AUC in ICR mouse plasma at 50 mg/kg, po by LC-MS/MS analysis; assay type: ADME, organism-based; design: dose 50 mg/kg, route oral; details: in vivo
[5] = tested on: Liver; test: Dose normalized AUC in ICR mouse liver at 50 mg/kg, po by LC-MS/MS analysis; assay type: ADME, organism-based; design: dose 50 mg/kg, route oral; details: in vivo
[6] = species on record: Homo sapiens; test: Metabolic stability in human plasma assessed as compound remaining at 1 ug/ml after 30 mins
[7] = tested on: Liver; test: AUC (0 to 6 hrs) in ICR mouse liver at 50 mg/kg, po by LC-MS/MS analysis; assay type: ADME, organism-based; design: time < 6 hr, dose 50 mg/kg, route oral; details: in vivo
[8] = Cytotoxicity against human HuH7 cells after 72 hrs by celltiter-glo assay; assay type: cell-based, Huh-7
How it was run: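 Replicon 1b Huh7 cells seeded 2 × 10⁴/well; after 24 h, 11 serial 2× dilutions from 100 μM (three repeats each) with no-compound control; 72 h at 37 °C, CO₂, log-phase growth; viability by CellTiter-Glo luminescence; CC₅₀ = concentration giving 50% signal.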

[9] = Metabolic stability in mouse plasma assessed as compound remaining at 1 ug/ml after 30 mins; assay type: ADME, cell-free; details: read-out: Stability
[10] = tested on: Liver; test: AUC (0 to 24 hrs) in ICR mouse liver at 50 mg/kg, po by LC-MS/MS analysis; assay type: ADME, organism-based; design: time < 24 hr, dose 50 mg/kg, route oral; details: in vivo
[11] = Metabolic stability in human liver S9 fraction assessed as compound remaining at 10 uM after 60 mins by HPLC analysis in absence of NADP; assay type: ADME, subcellular; details: read-out: Stability
How it was run: (§1)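 Liver or intestinal S9 at final 1 mg/mL in 50 mM potassium phosphate, with or without NADPH-regenerating system (1.3 mM NADP, 3.3 mM glucose-6-phosphate, 0.4 U/mL G6PDH, 3.3 mM MgCl₂); 10 min preincubation at 37 °C; compound at final 10 μM; samples at start and 60 min quenched in cold acetonitrile, centrifuged, HPLC; % parent remaining.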

[12] = Metabolic stability in dog liver S9 fraction assessed as compound remaining at 10 uM after 60 mins by HPLC analysis in presence of NADP; assay type: ADME, subcellular, Canis lupus familiaris; details: read-out: Stability; how it was run: as §1
[13] = Metabolic stability in dog intestine S9 fraction assessed as compound remaining at 10 uM after 60 mins by HPLC analysis in presence of NADP; assay type: ADME, tissue-based, Canis lupus familiaris; details: read-out: Stability; how it was run: as §1
[14] = Metabolic stability in human liver S9 fraction assessed as compound remaining at 10 uM after 60 mins by HPLC analysis in presence of NADP; assay type: ADME, subcellular; details: read-out: Stability; how it was run: as §1
[15] = Metabolic stability in human intestine S9 fraction assessed as compound remaining at 10 uM after 60 mins by HPLC analysis in absence of NADP; assay type: ADME, tissue-based; details: read-out: Stability; how it was run: as §1
[16] = Metabolic stability in dog liver S9 fraction assessed as compound remaining at 10 uM after 60 mins by HPLC analysis in absence of NADP; assay type: ADME, subcellular, Canis lupus familiaris; details: read-out: Stability; how it was run: as §1
[17] = Metabolic stability in human intestine S9 fraction assessed as compound remaining at 10 uM after 60 mins by HPLC analysis in presence of NADP; assay type: ADME, tissue-based; details: read-out: Stability; how it was run: as §1
[18] = Metabolic stability in dog intestine S9 fraction assessed as compound remaining at 10 uM after 60 mins by HPLC analysis in absence of NADP; assay type: ADME, tissue-based, Canis lupus familiaris; details: read-out: Stability; how it was run: as §1
[19] = Metabolic stability in cynomolgus monkey intestine S9 fraction assessed as compound remaining at 10 uM after 60 mins by HPLC analysis in presence of NADP; assay type: ADME, tissue-based, Macaca fascicularis; details: read-out: Stability; how it was run: as §1
[20] = Metabolic stability in rat intestine S9 fraction assessed as compound remaining at 10 uM after 60 mins by HPLC analysis in absence of NADP; assay type: ADME, tissue-based; details: read-out: Stability
How it was run: (§2)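 Rat liver or intestinal S9 at 1 mg/mL final in 50 mM potassium phosphate, with or without NADPH-regenerating system (final 1.3 mM NADP, 3.3 mM glucose-6-phosphate, 0.4 U/mL G6P dehydrogenase, 3.3 mM MgCl2). Preincubated 10 min at 37 °C with shaking, started with compound at 10 μM final. Samples taken at 0 and 60 min, quenched in cold acetonitrile, centrifuged, and parent disappearance measured by HPLC.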

[21] = Metabolic stability in cynomolgus monkey liver S9 fraction assessed as compound remaining at 10 uM after 60 mins by HPLC analysis in presence of NADP; assay type: ADME, subcellular, Macaca fascicularis; details: read-out: Stability; how it was run: as §1
[22] = Metabolic stability in rat liver S9 fraction assessed as compound remaining at 10 uM after 60 mins by HPLC analysis in absence of NADP; assay type: ADME, subcellular; details: read-out: Stability; how it was run: as §2
[23] = Metabolic stability in rat intestine S9 fraction assessed as compound remaining at 10 uM after 60 mins by HPLC analysis in presence of NADP; assay type: ADME, tissue-based; details: read-out: Stability; how it was run: as §2
[24] = Metabolic stability in cynomolgus monkey intestine S9 fraction assessed as compound remaining at 10 uM after 60 mins by HPLC analysis in absence of NADP; assay type: ADME, tissue-based, Macaca fascicularis; details: read-out: Stability; how it was run: as §1
[25] = Metabolic stability in rat liver S9 fraction assessed as compound remaining at 10 uM after 60 mins by HPLC analysis in presence of NADP; assay type: ADME, subcellular; details: read-out: Stability; how it was run: as §2
[26] = Metabolic stability in cynomolgus monkey liver S9 fraction assessed as compound remaining at 10 uM after 60 mins by HPLC analysis in absence of NADP; assay type: ADME, subcellular, Macaca fascicularis; details: read-out: Stability; how it was run: as §1
[27] = Metabolic stability in mouse plasma assessed as compound remaining at 1 ug/ml after 4 hrs; assay type: ADME, cell-free; details: read-out: Stability

Row | Structure (SMILES) | remaining at 0.5 h, 1 ug/ml [1] [%] | pEC50 [2] | Cmax [3] [ng/mL] | AUC [4] [ng·h/mL] | AUC [5] [ng·h/g] | remaining at 0.5 h, 1 ug/ml [6] [%] | AUC [7] [ng·h/g] | CC50 at 72 h [8] [nM] | remaining at 0.5 h, 1 ug/ml [9] [%] | remaining at 1 h, 10 µM [11] [%] | remaining at 1 h, 10 µM [12] [%] | remaining at 1 h, 10 µM [13] [%] | remaining at 1 h, 10 µM [14] [%] | remaining at 1 h, 10 µM [15] [%] | remaining at 1 h, 10 µM [16] [%] | remaining at 1 h, 10 µM [17] [%] | remaining at 1 h, 10 µM [18] [%] | other results
1 | CC(C)[C@H](NP(=O)(OC[C@H]1O[C@@H](n2cnc3c(=O)[nH]c(N)nc32)[C@](C)(O)[C@@H]1O)Oc1cccc2ccccc12)C(=O)OC1CCCCC1 (stereo partly drawn) | 95 | 6.00 | 185 | 33 | 77 | 97 | 815 | > 100000 | 95 | – | – | – | – | – | – | – | – | AUC [10]: 3860 ng·h/g
2 | COC(=O)[C@H](CCSC)NP(=O)(OC[C@H]1O[C@@H](n2cnc3c(=O)[nH]c(N)nc32)[C@](C)(O)[C@@H]1O)Oc1cccc2ccccc12 (stereo partly drawn) | – | 6.55 | – | – | – | – | – | > 100000 | 76 | 14 | 40 | 56 | 3 | 27 | 57 | 42 | – | –
3 | CC(C)OC(=O)[C@H](C)NP(=O)(OC[C@H]1O[C@@H](n2cnc3c(=O)[nH]c(N)nc32)[C@](C)(O)[C@@H]1O)Oc1cccc2ccccc12 (stereo partly drawn) | – | 6.77 | – | – | – | – | – | > 100000 | 14 | 41 | 81 | 66 | 27 | 85 | 91 | 65 | 68 | remaining at 1 h, 10 µM [19]: 48%; remaining at 1 h, 10 µM [20]: 76%; remaining at 1 h, 10 µM [21]: 0%; remaining at 1 h, 10 µM [22]: 28%; remaining at 1 h, 10 µM [23]: 77%; remaining at 1 h, 10 µM [24]: 87%; remaining at 1 h, 10 µM [25]: 25%; remaining at 1 h, 10 µM [26]: 86%
4 | CC(C)[C@H](NP(=O)(OC[C@H]1O[C@@H](n2cnc3c(=O)[nH]c(N)nc32)[C@](C)(O)[C@@H]1O)Oc1cccc2ccccc12)C(=O)OCc1ccccc1Cl (stereo partly drawn) | 100 | 6.37 | 518 | 49 | 18 | 77 | 880 | > 100000 | 69 | – | – | – | – | – | – | – | – | –
5 | COC(=O)[C@H](C)NP(=O)(OC[C@H]1O[C@@H](n2cnc3c(=O)[nH]c(N)nc32)[C@](C)(O)[C@@H]1O)Oc1cccc2ccccc12 (stereo partly drawn) | – | 6.68 | – | – | – | – | – | > 50000 | 1.7 | 40 | 67 | 50 | 20 | 63 | 85 | 60 | 54 | –
6 | CC(C)[C@H](NP(=O)(OC[C@H]1O[C@@H](n2cnc3c(=O)[nH]c(N)nc32)[C@](C)(O)[C@@H]1O)Oc1cccc2ccccc12)C(=O)OCc1ccc(Cl)cc1 (stereo partly drawn) | 89 | 6.21 | 339 | 88 | 18 | 95 | 920 | – | 94 | – | – | – | – | – | – | – | – | –
7 | C[C@H](NP(=O)(OC[C@H]1O[C@@H](n2cnc3c(=O)[nH]c(N)nc32)[C@](C)(O)[C@@H]1O)Oc1ccc2ccccc2c1)C(=O)OCc1ccccc1 (stereo partly drawn) | – | 6.77 | – | – | – | – | – | > 50000 | 0.7 | 29 | 33 | 23 | 14 | 23 | 28 | 24 | 27 | –
8 | CC[C@H](C)[C@H](NP(=O)(OC[C@H]1O[C@@H](n2cnc3c(=O)[nH]c(N)nc32)[C@](C)(O)[C@@H]1O)Oc1cccc2ccccc12)C(=O)OCc1ccccc1 (stereo partly drawn) | – | 6.05 | – | – | – | – | – | > 50000 | 100 | 83 | 64 | 87 | 29 | 74 | 84 | 52 | 96 | remaining at 1 h, 10 µM [19]: 29%; remaining at 1 h, 10 µM [20]: 70%; remaining at 1 h, 10 µM [21]: 0%; remaining at 1 h, 10 µM [22]: 78%; remaining at 4 h, 1 ug/ml [27]: 95%; remaining at 1 h, 10 µM [23]: 71%; remaining at 1 h, 10 µM [24]: 95%; remaining at 1 h, 10 µM [25]: 37%; remaining at 1 h, 10 µM [26]: 89%
